# Assay results as given in the EternaBench riboswitch data.
# What was measured:
# [1] = test system: MS2 coat protein; assay: apparent Kd, MS2 coat protein; higher = weaker binding; RNA-MaP array; theophylline 2 mM where present
# Summary of the method: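 Binding was read on Illumina sequencing-chip clusters where stalled E. coli RNA polymerase had transcribed each design. A titration of SNAP-549-labelled MS2 coat protein began at 0.7 or 1.5 nM and doubled to 3 µM, once without ligand and once with constant ligand, in 100 mM Tris-HCl pH 7.5, 80 mM KCl, 4 mM MgCl2, BSA, DTT, yeast tRNA and Tween-20. The apparent Kd is the median of filtered per-cluster binding-curve fits, based on green signal normalised to red-channel RNA signal and control-cluster median Fmax.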
# [2] = test system: MS2 coat protein; assay: apparent Kd, MS2 coat protein; higher = weaker binding; RNA-MaP array
# Summary of the method: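 RNA designs were transcribed from sequenced DNA templates on an Illumina sequencing chip and then incubated at room temperature with fluorescently labeled MS2 coat protein at 1.5 nM to 3 μM, with or without input ligand, in Tris-HCl pH 7.5 buffer containing KCl, MgCl2, BSA, DTT, tRNA and Tween20. Incubation lasted 0.8–1.5 h at the lowest protein concentrations and 10–20 min at the highest. Apparent Kd is the median of binding-curve fits made for each cluster. Designs measured on fewer than 10 clusters were excluded.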
# [3] = designed as: OFF switch for theophylline, no ligand
# [4] = ligand present: theophylline, designed as: OFF switch for theophylline
# [5] = designed as: ON switch for theophylline, no ligand
# [6] = ligand present: theophylline, designed as: ON switch for theophylline
# [7] = designed as: OFF switch for flavin mononucleotide, no ligand
# [8] = ligand present: flavin mononucleotide, designed as: OFF switch for flavin mononucleotide
Sequence,"apparent Kd [1, 3] [nM]","apparent Kd [1, 4] [nM]","apparent Kd [1, 5] [nM]","apparent Kd [1, 6] [nM]",further results
ACAUCCAGGUUAAUCGUGGGCAUGGUCGAUACCAGUAUUUUAAUCUACCCUUGGCAGCGACAUGAGGAUCACCCAUGUGCGAUGA,24.6,36.3,–,–,–
AAUUUGUCGGGUGAUACCAGCCUCGGCGCGUCUCGCGCUGAACAUGAGGAUCACCCAUGUGGCCCUUGGCAGCACAUGACAAAUC,–,–,670,38.2,–
AGCGACAUGCAUGAUACCAGCUACAUGAGGAUCACCCAUGUACGUCAGUAAUGACUGUGUAGCCCUUGGCAGCAUAGAGCAUGUC,18.3,48.6,–,–,–
ACGAACGAUAGUGAUACCAGACGUACAUGAGGAUCACCCAUGUUAUACACAUGGUUUAUUGUCCCUUGGCAGCACGAUAAGUUCG,225,287,–,–,–
ACAUGAGGAUCACCCAUGUGGCGACUUGAUACCAGACCCGCACUAGUCCCUUGGCAGCAACUACGUGUGGGACACCCAUGUUAAG,16.9,22,–,–,–
UUGGUAGGACAGCUCAUAUAAGCAUGUGAUACCAGCUAGAAAACUAGCCCUUGGCAGCACUUUACAUGAGGAUCACCCAUGUCCC,165,460,–,–,–
GCCAGACAUGAGGAUCACCCAUGUAGCGAUACCAGCUCUGUUGUGAGCCCUUGGCAGCGCACUGGCAUCGCGGGUGAUCCUGCAU,–,–,43.4,164,–
AGAUUACAUGUUAUAAUACGGUAUACUGAUACCAGUGUUUCUAUUCACCCUUGGCAGCAGCAACAUGAGGAUCACCCAUGUAUUA,–,–,17.1,16,–
GGUGGUGGGACGGAUACCAGCCACCGCGGCAACGCAACAUGAGGAUCACCCAUGUUGGGUGGCCCUUGGCAGCUGUCCUGCGGCG,–,–,13.9,13.1,–
UCGUGUGUUUCGGAUACCAGUGAAAUCGAUACAUGAGGAUCACCCAUGUGAGAGGAUGUACACCCUUGGCAGCUGUCUGUAGCGG,–,–,48.9,37.4,–
UGUAACAUGAGGAUCACCCAUGUAAGUGAUACCAGAUAAGUAGUAGUCCCUUGGCAGCAUAUUGGGAAAGUGUAUAGUCUAUAUU,–,–,57.2,55.6,–
AGACAUGAGGAUCACCCAUGUAGUAUGGAUACCAGAUCCAGAUUUAUCCCUUGGCAGCUGUGGUACAGUGAUGGAUUGCUCCUAG,31,40.8,–,–,–
UUUGAUAGGACAGAUACCAGCGUGUUAUAAAACAUGAGGAUCACCCAUGUAGUGAUCAAGCGCCCUUGGCAGCUGGUUUGUUAGG,–,–,188,323,–
GAUCUGUCGGGUGAUACCAGCCUCGGCACAUCUCGUGCCGAACAUGAGGAUCACCCAUGUGGCCCUUGGCAGCACAUGACAAAUC,–,–,362,55.1,–
UGUAACAUGAGGAUCACCCAUGUAAGUGAUACCAGAUAAGUAGUAGUCCCUUGGCAGCAUAUUGGGAAAGUGUAUAGUGUAUAUG,–,–,53.3,61.7,–
ACGUCUCGAAAACUCGUAGUAACAAUAGAUACCAGUAGCGAGAGUUACCCUUGGCAGCUACAUGAGGAUCACCCAUGUACGAGGA,17.4,17.2,–,–,–
UGCUGACAAGGACAUGGAUGAUCAGCUGAUACCAGCCUGGAAACAGGCCCUUGGCAGCAGCACAUGAGGAUCACCCAUGUAAUAA,33.7,66.3,–,–,–
UGAACAUGAGGAUCACCCAUGUAGUCAGAUACCAGACACUGCAUGGUCCCUUGGCAGCUGAAGAGCGUUUGCCAAAUAACGUUCA,–,–,162,567,–
GUAGGUUGCCAAGGAUAUGCGGGUACUCUUCCGAAACAUGAGGAUCACCCAUGUACUCUCCUGUAGCAGAAGGUGGCUUGGUGA,–,–,–,–,"apparent Kd [2, 7]: 493 nM; apparent Kd [2, 8]: 269 nM"
CGGCGGGACUCACAUGAGGAUCACCCAUGUUUAAAGGGUCAAAAGGAUAUGAAAACAGCAAGUAAUCAGAAGGUUUACCUAGUG,–,–,–,–,"apparent Kd [2, 7]: 14.5 nM; apparent Kd [2, 8]: 15.8 nM"
GAAGACAUGAGGAUCACCCAUGUUACACACCGAGGACCGGUACGGCCGCCACUCGUAGGCCCUCGGCUCACCUGAGAUCCGCAUC,–,–,–,–,"apparent Kd ([2]; designed as: ON switch for tryptophan, no ligand): 23.8 nM; apparent Kd ([2]; ligand present: tryptophan, designed as: ON switch for tryptophan): 22.6 nM"
AAUGGACGAGGAUAUACAUGAGGAUCACCCAUGUCACAGUGGGCUCACCGUUCGGGUAGUAGAAGGCGUUUCUA,–,–,–,–,"apparent Kd [2, 7]: 107 nM; apparent Kd [2, 8]: 282 nM"
